The values below come from ChEMBL document CHEMBL5674890, “Selective inhibition of CBP/p300 HAT by A-485 results in suppression of lipogenesis and hepatic gluconeogenesis” (Cell Death Dis, 2020).

In assay [1] the test system is Mus musculus. The assay can be described thus: Anti-obesity activity in C57BL/6 mouse supplemented with high fat diet assessed as decrease in total fat mass at 20 mg/kg/day, ip administered for 1 week. The format is functional, organism-based. The following applies: time 1.0 weeks. Summed up:
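Male C57BL/6 mice fed high-fat diet for 14 weeks from 5 weeks of age, then ip 20 mg·kg−1·day−1 for 7 days. Body weight, EchoMRI lean/fat mass, and random or 16 h-fasted blood glucose recorded, as the line states.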

In assay [2] the test system is Mus musculus. The assay can be described thus: Anti-obesity activity in C57BL/6 mouse supplemented with high fat diet assessed as decrease in blood glucose level at 20 mg/kg/day, ip administered for 1 week measured by pyruvate tolerance test. Type of assay: functional, organism-based. The conditions noted are these: time 1.0 weeks. Summed up: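 High-fat diet male C57BL/6 mice (14 weeks on HFD from 5 weeks of age) dosed ip at 20 mg·kg−1·day−1 for 7 days. 16 h fast, then pyruvate 2 g/kg body weight ip; blood glucose tracked.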

Assay [3] concerns Mus musculus. The assay can be described thus: Inhibition of lipogenesis in C57BL/6 mouse supplemented with normal chow diet assessed as decrease in SREBP-1c mRNA expression at 20 mg/kg/day, ip administered for 1 week measured by RT-qPCR assay. Type of assay: functional, organism-based. The conditions noted are these: time 1.0 weeks. The method in brief: (§1)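 Eight-week-old male C57BL/6 mice on normal chow were given 20 mg·kg−1·day−1 ip daily for 7 days or vehicle. Epididymal WAT was collected. Lipogenic, adipogenic and fatty-acid-oxidation transcripts were quantified by Trizol extraction and SYBR Green RT-qPCR. FAS, ACC, PPARγ and C/EBPα protein were assessed by western blot. n = 5–9; mean ± SEM.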
Background: Quantitative PCR measures a nucleic acid by following its amplification.

Assay [4] has as its system Mus musculus. Nature of the assay: Inhibition of lipogenesis in C57BL/6 mouse supplemented with normal chow diet assessed as effect on UCP1 mRNA expression at 20 mg/kg/day, ip administered for 1 week measured by RT-qPCR assay. Type of assay: functional, organism-based. The following applies: time 1.0 weeks. The method in brief:
as §1

Assay [5] relates to Mus musculus. Nature of the assay: Inhibition of lipogenesis in C57BL/6 mouse supplemented with high-fat diet assessed as decrease in LPL mRNA expression at 20 mg/kg/day, ip administered for 1 week measured measured by RT-qPCR assay. The following applies: time 1.0 weeks. The format is functional, organism-based. The method in brief: (§2)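 Male C57BL/6 mice were fed high-fat diet for 14 weeks from 5 weeks of age, then injected ip with 20 mg·kg−1·day−1 for 7 days or given vehicle. Epididymal and inguinal WAT were weighed, examined by H&E, and analysed. Transcripts were measured by Trizol/SYBR Green RT-qPCR; proteins by western blot. n = 5–9; mean ± SEM.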

Assay [6] relates to Mus musculus. The assay can be described thus: Inhibition of lipogenesis in C57BL/6 mouse supplemented with high-fat diet assessed as decrease in C/EBPalpha mRNA expression at 20 mg/kg/day, ip administered for 1 week measured measured by RT-qPCR assay. Type of assay: functional, organism-based. The conditions noted are these: time 1.0 weeks. The method in brief:
as §2

In assay [7] the test system is Adipocyte. Nature of the assay: Inhibition of lipogenesis in mouse adipocytes isolated stromal vascular cells assessed as decrease in SCD1 mRNA expression measured after 24 hrs by RT-qPCR assay. The format is functional, cell-based. The method in brief:
(§3)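 Stromal vascular cells from inguinal WAT of C57BL/6 mice, grown in DMEM/F12 + 10% FBS at 37 °C, 10% CO2. At confluence, induced 48 h with 5 μg/ml insulin, 1 μM dexamethasone, 0.5 mM isobutylmethylxanthine, then 6 days in 5 μg/ml insulin; fully differentiated day 8. Mature adipocytes exposed to inhibitor 24 h. Total RNA by Trizol, SYBR Green RT-qPCR; protein by western blot.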

The subject of assay [8] is Adipocyte. Nature of the assay: Inhibition of lipogenesis in mouse adipocytes isolated stromal vascular cells assessed as decrease in SREBP-1c mRNA expression measured after 24 hrs by RT-qPCR assay. The format is functional, cell-based. Summed up: as §3
The subject of assay [9] is Adipocyte. Nature of the assay: Inhibition of lipogenesis in mouse adipocytes isolated stromal vascular cells assessed as decrease in FABP4 mRNA expression measured after 24 hrs by RT-qPCR assay. The format is functional, cell-based. Summed up:
as §3

The test system of assay [10] is Mus musculus. Nature of the assay: Inhibition of hepatic lipogenesis in C57BL/6 mouse supplemented with normal chow diet assessed as decrease in ChREBP protein expression at 20 mg/kg/day, ip administered for 1 week measured by western blot analysis. The format is functional, organism-based. The conditions noted are these: time 1.0 weeks. Summed up:
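Normal-chow male C57BL/6 mice, 8 weeks old, were injected ip at 20 mg·kg−1·day−1 daily for 7 days or given vehicle. Liver tissue was homogenized in lysis buffer, and FAS and ChREBP protein were assessed by western blot. n = 5–9.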
A general note: A western blot detects proteins with antibodies after separation by electrophoresis.

In assay [11] the test system is Mus musculus. The assay can be described thus: Inhibition of hepatic lipogenesis in C57BL/6 mouse supplemented with normal chow diet assessed as effect on ACADVL mRNA expression at 20 mg/kg/day, ip administered for 1 week measured by RT-qPCR assay. The format is functional, organism-based. The conditions noted are these: time 1.0 weeks. The method in brief: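 Normal-chow male C57BL/6 mice, 8 weeks old, were injected ip at 20 mg·kg−1·day−1 daily for 7 days or given vehicle. Liver RNA was extracted with Trizol, and fatty-acid-oxidation gene transcripts were quantified by SYBR Green RT-qPCR. n = 5–9; mean ± SEM.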

The subject of assay [12] is Hepatocyte. The assay can be described thus: Inhibition of lipogenesis in mouse primary hepatocytes assessed as decrease in ACC mRNA expression at 3 uM in presence of 100 nM insulin and 5 to 25 mM glucose measured after 18 hrs by RT-qPCR assay. Type of assay: functional, cell-based. The method in brief:
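Primary hepatocytes isolated from C57BL/6 mice by two-step perfusion. Cells incubated 18 h with 3 μM inhibitor, with 0 or 100 nM insulin and 5 or 25 mM glucose. Transcripts quantified by SYBR Green RT-qPCR after Trizol RNA extraction; proteins by western blot of lysates. Mean ± SEM.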

Assay [13] has as its system Hepatocyte. The assay can be described thus: Inhibition of lipogenesis in mouse primary hepatocytes assessed as decrease in FAS protein expression at 3 uM in presence of 100 nM insulin and 5 to 25 mM glucose measured after 18 hrs by western blot analysis. Type of assay: functional, cell-based.
Assay [14] relates to Hepatocyte. Nature of the assay: Inhibition of glucogenesis in mouse primary hepatocytes stimulated with 100 uM 8-Br-cAMP assessed as decrease in PEPCK mRNA expression at 3 uM in combination with 2 mM metformin measured by RT-qPCR assay. The format is functional, cell-based. Summed up:
(§4)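 Primary mouse hepatocytes given 3 μM compound with 2 mM metformin in the presence of 100 μM 8-Br-cAMP. Gluconeogenic gene mRNA measured by SYBR Green RT-qPCR. Mean ± SEM, three independent experiments.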

Assay [15] relates to Hepatocyte. Nature of the assay: Inhibition of glucogenesis in mouse primary hepatocytes stimulated with 100 uM 8-Br-cAMP assessed as decrease in FBP mRNA expression at 3 uM in combination with 2 mM metformin measured by RT-qPCR assay. The format is functional, cell-based. Summed up: as §4
The species entered for assay [16] is Mus musculus. The assay can be described thus: Inhibition of glucogenesis in mouse assessed as decrease in occupancy of G6Pc promoter with FOXO1 in liver measured by ChIP-qPCR analysis. Type of assay: functional, organism-based. The method in brief:
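Livers from mice dosed ip at 20 mg·kg−1·day−1 for 7 days. Tissue crosslinked in 1% formaldehyde, lysed, sonicated to 200–1000 bp chromatin, immunoprecipitated with anti-FOXO1 or IgG. G6Pc promoter quantified by qPCR.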

Assay [17] concerns the target CREB-binding protein/Histone acetyltransferase p300 (Homo sapiens) (UniProt Q09472+Q92793). The assay can be described thus: Inhibition of CBP/p300 in mouse primary hepatocytes stimulated with 100 uM 8-Br-cAMP assessed as decrease in FOXO1 protein expression at 3 uM in presence of 10 uM MG132. Type of assay: cell-based. The following applies: Primary hepatocyte. The method in brief: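 Primary mouse hepatocytes exposed to 100 μM 8-Br-cAMP, 3 μM compound, 10 μg/ml cycloheximide and 10 μM MG132. FOXO1 protein measured by western blot, band intensity quantified. Three independent experiments.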

Assay [18] has as its system Hepatocyte. The assay can be described thus: Inhibition of glucogenesis in mouse primary hepatocytes stimulated with 100 uM 8-Br-cAMP assessed as decrease in G6Pc mRNA expression at 3 uM measured after 8 hrs by RT-qPCR assay.

The source made the active and inactive calls. The rule behind the calls is not given here.

Sequence of CREB-binding protein/Histone acetyltransferase p300 (Homo sapiens) (Q09472 whole entry, looked up): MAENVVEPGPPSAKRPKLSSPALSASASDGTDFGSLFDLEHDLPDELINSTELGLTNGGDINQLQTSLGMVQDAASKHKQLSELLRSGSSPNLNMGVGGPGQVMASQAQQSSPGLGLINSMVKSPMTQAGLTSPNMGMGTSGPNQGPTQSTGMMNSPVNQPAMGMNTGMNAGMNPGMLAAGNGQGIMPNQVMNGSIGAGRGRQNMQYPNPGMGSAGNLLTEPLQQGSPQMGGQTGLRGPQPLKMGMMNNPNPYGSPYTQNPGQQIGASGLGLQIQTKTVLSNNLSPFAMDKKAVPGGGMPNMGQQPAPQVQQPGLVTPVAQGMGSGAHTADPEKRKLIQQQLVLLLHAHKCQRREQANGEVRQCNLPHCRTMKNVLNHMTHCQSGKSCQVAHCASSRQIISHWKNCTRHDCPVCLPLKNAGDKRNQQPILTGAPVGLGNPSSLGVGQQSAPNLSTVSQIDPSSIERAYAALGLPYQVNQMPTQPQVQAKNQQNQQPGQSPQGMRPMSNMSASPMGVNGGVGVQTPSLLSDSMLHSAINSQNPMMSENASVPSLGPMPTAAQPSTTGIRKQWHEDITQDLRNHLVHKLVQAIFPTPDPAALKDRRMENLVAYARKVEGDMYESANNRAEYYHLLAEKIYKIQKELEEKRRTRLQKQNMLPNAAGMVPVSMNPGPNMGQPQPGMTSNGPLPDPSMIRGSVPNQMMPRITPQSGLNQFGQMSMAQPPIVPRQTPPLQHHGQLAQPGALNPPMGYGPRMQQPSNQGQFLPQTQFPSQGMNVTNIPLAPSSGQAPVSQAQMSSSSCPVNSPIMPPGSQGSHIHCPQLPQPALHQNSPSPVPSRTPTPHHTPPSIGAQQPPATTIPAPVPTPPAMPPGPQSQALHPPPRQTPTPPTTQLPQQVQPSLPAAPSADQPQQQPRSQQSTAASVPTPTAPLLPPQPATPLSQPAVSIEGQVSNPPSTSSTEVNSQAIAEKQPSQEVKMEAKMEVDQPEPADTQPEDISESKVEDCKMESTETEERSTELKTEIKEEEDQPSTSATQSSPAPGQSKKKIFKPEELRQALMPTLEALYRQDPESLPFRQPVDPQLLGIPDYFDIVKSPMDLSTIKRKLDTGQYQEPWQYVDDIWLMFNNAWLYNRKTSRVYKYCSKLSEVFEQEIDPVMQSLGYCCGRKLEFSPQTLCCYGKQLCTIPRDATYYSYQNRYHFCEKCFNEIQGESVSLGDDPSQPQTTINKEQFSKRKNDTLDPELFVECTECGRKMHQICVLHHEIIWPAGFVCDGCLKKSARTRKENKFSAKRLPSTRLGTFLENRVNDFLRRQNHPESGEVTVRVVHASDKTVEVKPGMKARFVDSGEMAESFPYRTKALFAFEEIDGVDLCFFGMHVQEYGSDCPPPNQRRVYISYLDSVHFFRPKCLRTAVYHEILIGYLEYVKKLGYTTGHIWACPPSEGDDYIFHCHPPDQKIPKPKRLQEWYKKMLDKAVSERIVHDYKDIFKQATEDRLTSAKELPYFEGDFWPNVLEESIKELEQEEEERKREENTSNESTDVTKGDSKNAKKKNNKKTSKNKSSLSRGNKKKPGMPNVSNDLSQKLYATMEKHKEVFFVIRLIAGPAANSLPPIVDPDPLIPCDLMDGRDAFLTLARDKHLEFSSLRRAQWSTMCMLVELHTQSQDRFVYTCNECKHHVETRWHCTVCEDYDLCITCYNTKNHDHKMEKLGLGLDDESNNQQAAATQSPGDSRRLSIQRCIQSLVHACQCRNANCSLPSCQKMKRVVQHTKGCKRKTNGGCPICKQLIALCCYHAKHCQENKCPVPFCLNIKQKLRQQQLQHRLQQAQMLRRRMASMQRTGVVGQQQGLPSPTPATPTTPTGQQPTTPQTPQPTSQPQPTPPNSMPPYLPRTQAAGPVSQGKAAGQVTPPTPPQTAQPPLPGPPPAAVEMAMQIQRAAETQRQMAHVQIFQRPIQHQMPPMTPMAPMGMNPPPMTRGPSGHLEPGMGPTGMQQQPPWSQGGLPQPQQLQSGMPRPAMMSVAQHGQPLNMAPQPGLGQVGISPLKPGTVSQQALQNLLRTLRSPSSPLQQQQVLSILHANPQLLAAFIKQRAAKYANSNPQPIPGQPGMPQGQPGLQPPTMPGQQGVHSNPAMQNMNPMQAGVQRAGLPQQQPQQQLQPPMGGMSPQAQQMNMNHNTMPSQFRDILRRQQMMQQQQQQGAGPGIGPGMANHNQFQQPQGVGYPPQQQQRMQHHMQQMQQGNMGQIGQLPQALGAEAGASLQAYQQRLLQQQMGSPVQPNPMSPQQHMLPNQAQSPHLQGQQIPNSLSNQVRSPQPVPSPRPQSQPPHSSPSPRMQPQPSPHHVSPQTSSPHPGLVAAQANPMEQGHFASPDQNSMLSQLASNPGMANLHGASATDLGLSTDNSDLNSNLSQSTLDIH
Sequence of CREB-binding protein/Histone acetyltransferase p300 (Homo sapiens) (Q92793 whole entry, looked up): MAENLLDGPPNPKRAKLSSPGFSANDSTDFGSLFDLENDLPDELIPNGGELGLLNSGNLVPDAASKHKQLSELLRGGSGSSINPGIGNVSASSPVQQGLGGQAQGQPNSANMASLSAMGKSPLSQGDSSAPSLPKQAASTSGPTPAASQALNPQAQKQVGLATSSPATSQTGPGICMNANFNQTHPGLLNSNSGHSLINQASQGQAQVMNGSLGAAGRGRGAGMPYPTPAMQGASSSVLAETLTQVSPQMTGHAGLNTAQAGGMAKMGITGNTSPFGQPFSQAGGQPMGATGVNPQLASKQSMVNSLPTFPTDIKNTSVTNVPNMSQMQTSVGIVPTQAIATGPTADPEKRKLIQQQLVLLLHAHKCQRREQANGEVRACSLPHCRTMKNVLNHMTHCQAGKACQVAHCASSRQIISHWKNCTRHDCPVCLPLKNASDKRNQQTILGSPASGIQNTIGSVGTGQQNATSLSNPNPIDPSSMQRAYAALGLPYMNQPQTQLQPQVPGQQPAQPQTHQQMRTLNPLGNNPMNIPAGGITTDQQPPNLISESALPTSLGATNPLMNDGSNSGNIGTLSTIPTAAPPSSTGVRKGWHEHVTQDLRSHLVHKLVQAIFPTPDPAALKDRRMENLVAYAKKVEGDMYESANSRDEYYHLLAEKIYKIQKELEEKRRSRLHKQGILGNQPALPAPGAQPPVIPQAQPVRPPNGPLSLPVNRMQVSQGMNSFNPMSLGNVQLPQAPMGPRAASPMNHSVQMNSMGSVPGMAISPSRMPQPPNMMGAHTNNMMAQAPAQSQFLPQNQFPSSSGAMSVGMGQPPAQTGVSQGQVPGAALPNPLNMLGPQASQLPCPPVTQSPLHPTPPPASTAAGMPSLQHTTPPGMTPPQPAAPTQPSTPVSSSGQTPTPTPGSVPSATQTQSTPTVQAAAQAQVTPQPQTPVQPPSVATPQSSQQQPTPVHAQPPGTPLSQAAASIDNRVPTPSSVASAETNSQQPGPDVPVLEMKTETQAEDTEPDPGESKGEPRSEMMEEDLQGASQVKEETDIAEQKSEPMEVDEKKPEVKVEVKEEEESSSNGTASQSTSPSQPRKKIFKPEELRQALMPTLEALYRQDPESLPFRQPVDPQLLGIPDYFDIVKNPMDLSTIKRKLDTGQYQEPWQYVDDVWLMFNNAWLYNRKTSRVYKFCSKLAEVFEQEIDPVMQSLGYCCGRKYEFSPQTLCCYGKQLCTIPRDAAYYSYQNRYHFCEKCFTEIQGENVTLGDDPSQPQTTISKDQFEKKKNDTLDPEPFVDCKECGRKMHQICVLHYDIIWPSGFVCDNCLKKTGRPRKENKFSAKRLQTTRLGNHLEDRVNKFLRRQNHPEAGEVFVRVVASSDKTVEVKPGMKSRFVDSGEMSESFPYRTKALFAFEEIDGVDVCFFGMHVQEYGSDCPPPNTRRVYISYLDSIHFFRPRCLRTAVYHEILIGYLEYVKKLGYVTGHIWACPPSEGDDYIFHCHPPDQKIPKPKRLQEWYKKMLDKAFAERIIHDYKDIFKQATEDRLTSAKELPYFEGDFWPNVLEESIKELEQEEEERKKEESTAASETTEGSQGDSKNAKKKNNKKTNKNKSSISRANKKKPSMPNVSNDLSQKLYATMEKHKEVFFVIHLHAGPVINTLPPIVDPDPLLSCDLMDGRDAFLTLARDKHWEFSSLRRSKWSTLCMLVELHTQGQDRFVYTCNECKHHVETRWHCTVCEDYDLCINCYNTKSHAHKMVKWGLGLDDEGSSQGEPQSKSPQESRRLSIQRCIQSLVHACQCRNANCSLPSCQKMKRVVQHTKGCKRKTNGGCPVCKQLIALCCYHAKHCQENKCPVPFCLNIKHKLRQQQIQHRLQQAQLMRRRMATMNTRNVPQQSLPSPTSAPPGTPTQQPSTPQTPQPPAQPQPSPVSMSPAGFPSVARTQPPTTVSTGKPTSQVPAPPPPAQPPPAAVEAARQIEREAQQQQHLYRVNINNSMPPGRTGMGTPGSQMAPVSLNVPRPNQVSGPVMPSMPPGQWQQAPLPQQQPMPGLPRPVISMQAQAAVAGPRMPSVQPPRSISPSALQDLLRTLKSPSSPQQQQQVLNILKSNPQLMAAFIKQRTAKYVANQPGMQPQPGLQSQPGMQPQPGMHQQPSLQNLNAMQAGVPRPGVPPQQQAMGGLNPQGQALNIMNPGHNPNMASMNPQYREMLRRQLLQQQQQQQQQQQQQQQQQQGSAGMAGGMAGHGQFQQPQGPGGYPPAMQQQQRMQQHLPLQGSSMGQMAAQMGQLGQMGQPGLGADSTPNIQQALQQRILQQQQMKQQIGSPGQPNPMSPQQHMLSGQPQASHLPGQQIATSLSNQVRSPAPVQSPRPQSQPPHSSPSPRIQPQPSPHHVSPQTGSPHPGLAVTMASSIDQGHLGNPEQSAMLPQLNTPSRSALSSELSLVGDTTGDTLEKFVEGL

For `CNC(=O)Nc1ccc2c(c1)CCS21OC(=O)N(CC(=O)N(Cc2ccc(F)cc2)[C@@H](C)C(F)(F)F)C1=O` (stereo partly drawn), the outcome in assay [1] and in assay [2] was Active. In addition, the inhibition result in [3], in assay [5], in [6], in [7], in assay [8] and in assay [9] was “Active” throughout. For the same compound, the inhibition result in [10], in assay [12], in assay [13], in assay [14], in assay [15] and in assay [16] was “Active” throughout. Moreover, the inhibition result in assay [17] and in assay [18] was “Active” each time. The inhibition result in assay [4] and in assay [11] was “inactive” each time.
